Results taken from the RNAGym collection of RNA variant scans (doi:10.1126/science.aae0568).
This sample holds only a part of the variants without activity.

B1: tRNA (parent)
chain: GUUCCGUUGGCGUAAUGGUAACGCGUCUCCCUCCUAAGGAGAAGACUGCGGGUUCGAGUCCCGUACGGAACG

Variants of: B1
Experiment: yeast fitness relative to wild type (ratio to wild type); higher = fitter; tRNA-Arg(CCU), competitive growth, 37 C, YPD
In short: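 Amplicons of the tRNA-Arg(CCU) gene were sequenced, 100-nucleotide paired-end, from the start population and from each end population of a pooled yeast competition. The competition, in six parallel replicates, lasted 24 hours in YPD at 37°C. Fitness relative to wild type was calculated from changes in genotype frequencies. Genotypes had to have ≥ 100 starting reads, and estimates < 0.5 were set to 0.5.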
For U26G G50C C66U, the yeast fitness was ≤ 0.5.
With U26G G51A the yeast fitness was 0.598.
In the case of U26G G51A A65G, the yeast fitness is reported as 0.599.
Work on U26G G51C G58C yielded a yeast fitness of 0.54.
With U26G G52A G68U the yeast fitness was ≤ 0.5.
Work on U26G G56A yielded a yeast fitness of 0.919.
With U26G G63A the yeast fitness was 0.919.
U26G G68A gave a yeast fitness of 0.824.
In the case of U26G G68C, the yeast fitness is reported as 0.596.
In the case of U26G U28A A45C, the yeast fitness is reported as ≤ 0.5.
With U26G U35C G63A A70G the yeast fitness was ≤ 0.5.
Work on U26G U47A yielded a yeast fitness of 0.811.
Variant U26G U47C G51A has a yeast fitness of 0.559.
For U26G U53A C55U C61A, the yeast fitness was ≤ 0.5.
With U26G U53A G56C G63A the yeast fitness was ≤ 0.5.
For U26G U59C, the yeast fitness was 0.936.
In the case of U26G U64C, the yeast fitness is reported as 0.878.
Work on C27A yielded a yeast fitness of 0.997.
C27A A36G showed a yeast fitness of 0.761.
With C27A A36G A37G A70U the yeast fitness was ≤ 0.5.
With C27A A36G A43G C55U C60U the yeast fitness was ≤ 0.5.
For C27A A36G A57G, the yeast fitness was ≤ 0.5.
In the case of C27A A36G C49U A70U, the yeast fitness is reported as ≤ 0.5.
In the case of C27A A36G C61G C66U A69U, the yeast fitness is reported as ≤ 0.5.
For C27A A36G C61U, the yeast fitness was ≤ 0.5.
For C27A A36G G68A, the yeast fitness was ≤ 0.5.
For C27A A37C C55G, the yeast fitness was ≤ 0.5.
In the case of C27A A37C C62G, the yeast fitness is reported as ≤ 0.5.
In the case of C27A A37C G44A U53G, the yeast fitness is reported as ≤ 0.5.
In the case of C27A A37C G68A, the yeast fitness is reported as ≤ 0.5.
In the case of C27A A37G G39C C55U A65C, the yeast fitness is reported as ≤ 0.5.
For C27A A37G U53A, the yeast fitness was ≤ 0.5.
In the case of C27A A37U C61U, the yeast fitness is reported as ≤ 0.5.
In the case of C27A A40C A45U A57U, the yeast fitness is reported as ≤ 0.5.
C27A A40G A69U gave a yeast fitness of 0.582.
Variant C27A A42C C46U C62U has a yeast fitness of 0.563.
For C27A A42C G68C, the yeast fitness was ≤ 0.5.
For C27A A42G G44C C66U, the yeast fitness was ≤ 0.5.
For C27A A42U, the yeast fitness was 0.702.
C27A A43C C66U showed a yeast fitness of 0.709.
Variant C27A A43U U64C has a yeast fitness of 0.628.
For C27A A45G G48C, the yeast fitness was ≤ 0.5.
For C27A A45U, the yeast fitness was 0.839.
With C27A A45U C49U G67C the yeast fitness was ≤ 0.5.
In the case of C27A A45U C60G G63A A65U C66U, the yeast fitness is reported as ≤ 0.5.
In the case of C27A A57C C62U, the yeast fitness is reported as 0.531.
Work on C27A A57G G63A yielded a yeast fitness of 0.551.
C27A A65G C66U showed a yeast fitness of 0.772.
Variant C27A A69U has a yeast fitness of 0.846.
C27A A70C showed a yeast fitness of 0.787.
C27A A70U gave a yeast fitness of 0.962.
In the case of C27A C29A C49A, the yeast fitness is reported as ≤ 0.5.
Variant C27A C29G has a yeast fitness of 0.702.
With C27A C29G C49G G51C U54C the yeast fitness was ≤ 0.5.
In the case of C27A C30A, the yeast fitness is reported as 0.766.
In the case of C27A C30A A45C G56C C60U G68U, the yeast fitness is reported as ≤ 0.5.
In the case of C27A C30G A42C C61G, the yeast fitness is reported as 1.01.
In the case of C27A C30G G41C, the yeast fitness is reported as ≤ 0.5.
In the case of C27A C30G G41C C61G C62U C66U A69U, the yeast fitness is reported as ≤ 0.5.
Variant C27A C31A has a yeast fitness of 0.758.
With C27A C31A G52A G58C C62A the yeast fitness was ≤ 0.5.
For C27A C31G A42C C61G, the yeast fitness was ≤ 0.5.
For C27A C31G C60G, the yeast fitness was 0.537.
For C27A C31U A36U A45C, the yeast fitness was ≤ 0.5.
C27A C31U A43G C61U A65C showed a yeast fitness of 0.501.
Work on C27A C31U A43U yielded a yeast fitness of 0.961.
C27A C34A gave a yeast fitness of 0.68.
With C27A C34G A40G the yeast fitness was 0.666.
In the case of C27A C34G A42G G50A, the yeast fitness is reported as ≤ 0.5.
In the case of C27A C34G A43U A57C, the yeast fitness is reported as ≤ 0.5.
For C27A C34U A42C U53G C66U, the yeast fitness was 0.536.
In the case of C27A C46A C66U, the yeast fitness is reported as 0.704.
C27A C46A G63A showed a yeast fitness of 0.714.
C27A C46U G67A showed a yeast fitness of 0.699.
For C27A C49A G56C A65G, the yeast fitness was ≤ 0.5.
C27A C49G showed a yeast fitness of 0.876.
In the case of C27A C55G, the yeast fitness is reported as 0.646.
In the case of C27A C55U C66A, the yeast fitness is reported as ≤ 0.5.
In the case of C27A C60G U64C, the yeast fitness is reported as 0.779.
With C27A C60U A69G the yeast fitness was ≤ 0.5.
Work on C27A C60U C61G A65G yielded a yeast fitness of 0.598.
For C27A C61A, the yeast fitness was 0.67.
In the case of C27A C61A G67C, the yeast fitness is reported as ≤ 0.5.
For C27A C61G A69G, the yeast fitness was ≤ 0.5.
With C27A C61G G67A the yeast fitness was ≤ 0.5.
For C27A C62U, the yeast fitness was 0.815.
For C27A G38A, the yeast fitness was 0.798.
In the case of C27A G38U A45G G48C, the yeast fitness is reported as ≤ 0.5.
With C27A G39A A57G G68A the yeast fitness was ≤ 0.5.
Work on C27A G39C yielded a yeast fitness of 0.616.
In the case of C27A G41C, the yeast fitness is reported as 1.18.
C27A G41C A43C C66U gave a yeast fitness of 0.517.
In the case of C27A G41C A57U, the yeast fitness is reported as 0.611.
C27A G41C C66U gave a yeast fitness of 0.689.
In the case of C27A G44C G50C, the yeast fitness is reported as 0.639.
C27A G50A A69U gave a yeast fitness of 0.566.
For C27A G50C C62G C66U, the yeast fitness was 0.606.
For C27A G52A U54A, the yeast fitness was ≤ 0.5.
C27A G56C gave a yeast fitness of 0.627.
In the case of C27A G56C A70U, the yeast fitness is reported as ≤ 0.5.
For C27A G56C C66G, the yeast fitness was ≤ 0.5.
In the case of C27A G58A, the yeast fitness is reported as 0.849.
With C27A G58A C66G the yeast fitness was 0.512.
C27A G58C A69C showed a yeast fitness of 0.719.
With C27A G58C U64G the yeast fitness was ≤ 0.5.
In the case of C27A U28A, the yeast fitness is reported as 0.841.
With C27A U28A G41A G48A the yeast fitness was 0.75.
With C27A U28A G41A G48A A65G the yeast fitness was ≤ 0.5.
In the case of C27A U28C A37C, the yeast fitness is reported as ≤ 0.5.
C27A U28C C29G gave a yeast fitness of 0.633.
With C27A U28C C29G A65U the yeast fitness was ≤ 0.5.
In the case of C27A U28C C29G A70G, the yeast fitness is reported as ≤ 0.5.
With C27A U28G the yeast fitness was 0.66.
In the case of C27A U32A C61G U64C, the yeast fitness is reported as ≤ 0.5.
In the case of C27A U32C A42C C46U C62U, the yeast fitness is reported as ≤ 0.5.
With C27A U32G G51A G56C the yeast fitness was ≤ 0.5.
For C27A U35A, the yeast fitness was 0.662.
With C27A U35A G48A U59C the yeast fitness was 0.567.
In the case of C27A U35C, the yeast fitness is reported as 0.735.
In the case of C27A U35C A37U C49U C55U C60G A65C, the yeast fitness is reported as ≤ 0.5.
In the case of C27A U35C A42U, the yeast fitness is reported as ≤ 0.5.
In the case of C27A U35C U64A, the yeast fitness is reported as ≤ 0.5.
C27A U53A gave a yeast fitness of 0.639.
With C27A U54C C66A the yeast fitness was ≤ 0.5.
Work on C27A U59C yielded a yeast fitness of 0.883.
For C27A U59G, the yeast fitness was 0.778.
In the case of C27A U64A, the yeast fitness is reported as 0.748.
C27A U64G showed a yeast fitness of 0.65.
Variant C27G has a yeast fitness of 0.644.
With C27G A36C G48C the yeast fitness was ≤ 0.5.
In the case of C27G A36G A65G, the yeast fitness is reported as ≤ 0.5.
In the case of C27G A36G G52C, the yeast fitness is reported as ≤ 0.5.
With C27G A36G G67U the yeast fitness was ≤ 0.5.
In the case of C27G A36G G68A, the yeast fitness is reported as ≤ 0.5.
C27G A36U G39C showed a yeast fitness of 0.526.
Work on C27G A37C A42G G48C U59C yielded a yeast fitness of 0.533.
In the case of C27G A37C G39A A45C A65U, the yeast fitness is reported as ≤ 0.5.
With C27G A37C G48C C55A G63A the yeast fitness was 0.526.
C27G A37G gave a yeast fitness of 0.678.
Variant C27G A37G A69U has a yeast fitness of 0.537.
In the case of C27G A37G C66U, the yeast fitness is reported as 0.538.
With C27G A37G G52U the yeast fitness was ≤ 0.5.
C27G A37U gave a yeast fitness of 0.591.
With C27G A37U C49G the yeast fitness was ≤ 0.5.
For C27G A40C, the yeast fitness was 0.575.
In the case of C27G A40G C62U A65U, the yeast fitness is reported as ≤ 0.5.
C27G A40U G68C gave a yeast fitness of 0.523.
C27G A40U U59C showed a yeast fitness of 0.543.
Work on C27G A42C C49G C61G yielded a yeast fitness of 0.669.
In the case of C27G A42C G63C, the yeast fitness is reported as ≤ 0.5.
With C27G A42G G68A the yeast fitness was ≤ 0.5.
In the case of C27G A42U C55U, the yeast fitness is reported as ≤ 0.5.
For C27G A42U C55U A70C, the yeast fitness was ≤ 0.5.
In the case of C27G A43C A57U, the yeast fitness is reported as 0.599.
With C27G A43C A65U G67U the yeast fitness was ≤ 0.5.
With C27G A43C G63C the yeast fitness was ≤ 0.5.
For C27G A43G A70G, the yeast fitness was ≤ 0.5.
With C27G A43G C60A the yeast fitness was ≤ 0.5.
Work on C27G A43U yielded a yeast fitness of 0.604.
With C27G A45C C55G G58C the yeast fitness was ≤ 0.5.
In the case of C27G A45G C61U A69U, the yeast fitness is reported as ≤ 0.5.
In the case of C27G A45G G48A C66U, the yeast fitness is reported as ≤ 0.5.
In the case of C27G A45U C49U, the yeast fitness is reported as ≤ 0.5.
In the case of C27G A45U C55A, the yeast fitness is reported as ≤ 0.5.
In the case of C27G A45U G56C, the yeast fitness is reported as 0.531.
C27G A57G gave a yeast fitness of 0.608.
For C27G A57G U59G, the yeast fitness was ≤ 0.5.
